The test system of test [1] is L1210. As to the kind of experiment: In vitro inhibition of L1210 leukemia cells growth. It is filed as functional, cell-based. To be noted: Mus musculus. A digest of the protocol:
(§1)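 Murine L1210 and PDD-resistant L1210/PDD cells kept in McCoy's 5A with 10% fetal calf serum. Compounds in water or Me2SO, or as suspensions, added to inoculated medium; Me2SO at most 0.2% final. Seeding about 5 × 10^4 cells/mL, then 96 h at 37 °C in 5% CO2. Density measured by electronic cell counter. ID50 (µg/mL) from growth inhibition.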

The test system of test [2] is L1210. As to the kind of experiment: In vitro inhibition of PDD resistant subline L1210/PDD growth. The note with it: Mus musculus. Format: functional, cell-based. A digest of the protocol: as §1
Test [3] concerns Mus musculus. As to the kind of experiment: Activity against L1210 leukemia cells was measured as treated by control on ip administration of 5 mg/kg in mice. To be noted: at 5 mg/kg. More on the design: dose 5 mg/kg. It is filed as functional, organism-based.
In test [4] the test system is Mus musculus. The test is described as follows: Activity against L1210 leukemia cells was measured as treated by control on ip administration of 10 mg/kg in mice. Format: functional, organism-based. Also noted: dose 10 mg/kg. The note with it: at 10 mg/kg.
Test [5] concerns Mus musculus. The test is described as follows: Activity against L1210 leukemia cells was measured as treated by control on ip administration of 2.5 mg/kg in mice. Format: functional, organism-based. More on the design: dose 2.5 mg/kg. The note with it: at 2.5 mg/kg.
The test system of test [6] is Mus musculus. As to the kind of experiment: Activity against L1210 leukemia cells was measured as treated by control on ip administration of 40 mg/kg in mice. Format: functional, organism-based. More on the design: dose 40 mg/kg. To be noted: at 40 mg/kg.
For test [7], the system named is Mus musculus. The test is described as follows: Activity against L1210 leukemia cells was measured as treated by control on ip administration of 20 mg/kg in mice. More on the design: dose 20 mg/kg. To be noted: at 20 mg/kg. Format: functional, organism-based.
The subject of test [8] is Mus musculus. As to the kind of experiment: Activity against L1210 leukemia cells was measured as treated by control on ip administration of 0.62 mg/kg in mice. It is filed as functional, organism-based. More on the design: dose 0.62 mg/kg. To be noted: at 0.62 mg/kg.
The test system of test [9] is Mus musculus. The test is described as follows: Activity against L1210 leukemia cells was measured as treated by control on ip administration of 1.25 mg/kg in mice. Also noted: dose 1.25 mg/kg. The note with it: at 1.25 mg/kg. Format: functional, organism-based.
For test [10], the system named is Mus musculus. As to the kind of experiment: Activity against L1210 leukemia cells was measured as treated by control on ip administration of 1 mg/kg in mice. It is filed as functional, organism-based. More on the design: dose 1 mg/kg. To be noted: at 1 mg/kg.
In test [11] the test system is Mus musculus. The test is described as follows: Activity against L1210 leukemia cells was measured as treated by control on ip administration of 50 mg/kg in mice;Toxic. It is filed as functional, organism-based. The note with it: at 50 mg/kg. Also noted: dose 50 mg/kg.

What is called T/C is the ratio of treated to control.

Values joined by “and” are separate entries in the source; they are usually repeats but may differ in a detail not shown here. Equal entries are not always repeated.

For the substance “2,5-dimethyl-1-trichloroplatinumhexahydropyrazinediium”, the ID50 in the test with L1210 [1] was 10 µg/mL; in the test with L1210 [2] it was greater than 10 µg/mL.

With “ethyl(1-trichloroplatinum-2-pyridiniumyl)ammonium”, the ID50 in the test on L1210 [1] and in the test with L1210 [2] was greater than 10 µg/mL each time.

As for “1-(4-pyridiniumyl)-2-(1-trichloroplatinum-4-pyridiniumyl)ethane”, the ID50 with L1210 [1] and with L1210 [2] was greater than 10 µg/mL each time.

On to “1-(trichloro-dihydroxy)platinum-3-pyridiniumammonium”, for which the ID50 with L1210 [1] is 4.5 µg/mL; in the test on L1210 [2], greater than 10 µg/mL.

Turning to “1-trichloroplatinumhexahydropyrazinediium”, the ID50 in the test on L1210 [1] and in the test with L1210 [2] was greater than 10 µg/mL each time.

On to “4-trichloroplatinum-4-azoniabicyclo[2.2.2]oct-2-ammonium”, for which the ID50 in the test with L1210 [1] amounted to 2 µg/mL; with L1210 [2], 5 µg/mL.

As to “ethyl(1-trichloroplatinum-2-pyridiniumylmethyl)ammonium”, the T/C in the test with Mus musculus [3] amounted to 122%; with Mus musculus [4], 139%; with Mus musculus [5], 119%; in the test on Mus musculus [6], 148%; in the test with Mus musculus [7], 140%. For the same substance, the ID50 in the test on L1210 [1] and in the test on L1210 [2] was greater than 10 µg/mL throughout.

Take “N-methyl-1-trichloroplatinum-3-pyridiniumylmethanammonium”: the T/C turned out to be 110% in the test on Mus musculus [8]; 120% in the test with Mus musculus [3]; 130% in the test with Mus musculus [4]; 126% in the test with Mus musculus [5]; 122% with Mus musculus [9]; 133% in the test on Mus musculus [7]. Also, the ID50 in the test on L1210 [1] and in the test with L1210 [2] was greater than 10 µg/mL each time.

On to “1-pentachloroplatinum-3-pyridiniumammonium”, for which the ID50 in the test on L1210 [1] was 4.4 µg/mL; with L1210 [2] it was greater than 10 µg/mL.

Regarding “3-(1-methyltetrahydro-1H-2-pyrroliumyl)-1-trichloroplatinumpyridinium”, the ID50 with L1210 [1] and in the test on L1210 [2] was greater than 10 µg/mL throughout.

Take “1-trichloroplatinum-1,4-diazoniabicyclo[2.2.2]octane”: the ID50 in the test on L1210 [1] and in the test with L1210 [2] was greater than 10 µg/mL each time.

Take “1-chloroplatinumsulphate-3-pyridiniumammonium”: the figures for the ID50 in the test with L1210 [1] and in the test with L1210 [2] were 4.6 µg/mL and greater than 10 µg/mL, respectively.

Turning to “2-(1-ethylhexahydro-2-pyridiniumyl)-1-trichloroplatinumpyridinium”, the ID50 in the test on L1210 [1] and with L1210 [2] was greater than 10 µg/mL each time.

As to “1-trichloroplatinum-3-pyridiniumylmethanammonium”, the T/C is 100% in the test on Mus musculus [10]; “Toxic” with Mus musculus [11]; 123% and 138% in the test with Mus musculus [3]; 125% in the test on Mus musculus [4]. Besides, the ID50 in the test on L1210 [1] and in the test on L1210 [2] was greater than 10 µg/mL throughout.

For the substance “1-methyl-4-trichloroplatinumhexahydropyrazinediium”, the ID50 in the test on L1210 [1] is 9 µg/mL; in the test with L1210 [2] it was greater than 10 µg/mL.

Take “1-trichloroplatinum-3-pyridiniumammonium”: the ID50 in the test on L1210 [1] and with L1210 [2] was greater than 10 µg/mL throughout.

Regarding “1-trichloroplatinumhexahydro-1-pyridiniumammonium”, the values for the ID50 in the test with L1210 [1] and with L1210 [2] were 4.2 µg/mL and greater than 10 µg/mL, respectively.

The values above are taken from ChEMBL document CHEMBL1122113, “Synthesis and antitumor activity of new platinum complexes” (J Med Chem, 1982).
